“And” between values parts separate entries of the source, which are not always exact repeats. Equal values may be shown once.
System: HEK-293T
Test: Multiplex assay against HEK293T
Format: toxicity, cell-based
Conditions: human, number of replicates 2
Method in brief: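 On a CQ1 microscope at 37°C and 5% CO2, live cells were imaged after compound addition. They had been stained at seeding with Hoechst33342, BioTracker Green Microtubule Cytoskeleton Dye, MitoTracker Red and Annexin V Alexa Fluor 680. CellPathfinder machine-learning gating assigned cells to Hoechst high-intensity objects or normal cells, normal cells to healthy, pyknosed or fragmented nuclei, and pyknosed cells to mitotic or apoptotic. Tubulin, mitochondrial-mass and membrane-permeability phenotypes are per cents of healthy-nucleus cells.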

[1] = 12 h, 1 µM, compound concentration 1 uM
[2] = 12 h, 10 µM, compound concentration 10 uM
[3] = 24 h, 1 µM, compound concentration 1 uM
[4] = 24 h, 10 µM, compound concentration 10 uM
[5] = 48 h, 1 µM, compound concentration 1 uM
[6] = 48 h, 10 µM, compound concentration 10 uM

COc1cc(Nc2cnc(C#N)c(O[C@H](C)CN(C)C)n2)ncc1-c1cnn(C)c1 was tested, and the “Population Apoptotic (%)” value [1] was 43% and 40%, the “Population Fragmented Nuclei (%)” value [1] was 3% and the “Population Healthy Nuclei (%)” value [1] was 78% and 82%. The “Population Hoechst High Intensity Objects (%)” value [1] was 4% and 7%, the “Population Membrane Permeable-Phenotype (%)” value [1] was 5% and 3% and the “Population Mitochondria Different-Phenotype (%)” value [1] was 19% and 14%. The “Population Mitotic Cells (%)” value [1] was 56% and 59%, the “Population Normal (%)” value [1] was 95% and 92% and the “Population Pyknosed Nuclei (%)” value [1] was 18% and 14%. For the same compound, the “Population Tubulin-Different-Phenotype (%)” value [1] was 54% and 50%, the “Total Cell Count” value [1] was 593 and 622 and the “Population Apoptotic (%)” value [2] was 59% and 57%. The “Population Fragmented Nuclei (%)” value [2] was 2%, the “Population Healthy Nuclei (%)” value [2] was 62% and 75% and the “Population Hoechst High Intensity Objects (%)” value [2] was 6% and 4%. For the same compound, the “Population Membrane Permeable-Phenotype (%)” value [2] was 5% and 3%, the “Population Mitochondria Different-Phenotype (%)” value [2] was 45% and 52% and the “Population Mitotic Cells (%)” value [2] was 40% and 43%. For the same compound, the “Population Normal (%)” value [2] was 93% and 95%, the “Population Pyknosed Nuclei (%)” value [2] was 35% and 21% and the “Population Tubulin-Different-Phenotype (%)” value [2] was 87% and 90%. The “Total Cell Count” value [2] was 383 and 486, the “Population Apoptotic (%)” value [3] was 28% and 26% and the “Population Fragmented Nuclei (%)” value [3] was 5%. The “Population Healthy Nuclei (%)” value [3] was 84% and 80%, the “Population Hoechst High Intensity Objects (%)” value [3] was 8% and 7% and the “Population Membrane Permeable-Phenotype (%)” value [3] was 4%. The “Population Mitochondria Different-Phenotype (%)” value [3] was 11% and 14%, the “Population Mitotic Cells (%)” value [3] was 71% and 73% and the “Population Normal (%)” value [3] was 91% and 92%. The “Population Pyknosed Nuclei (%)” value [3] was 9% and 13%, the “Population Tubulin-Different-Phenotype (%)” value [3] was 46% and 41% and the “Total Cell Count” value [3] was 801 and 735. The “Population Apoptotic (%)” value [4] was 63% and 69%, the “Population Fragmented Nuclei (%)” value [4] was 2% and 3% and the “Population Healthy Nuclei (%)” value [4] was 76% and 78%. The “Population Hoechst High Intensity Objects (%)” value [4] was 9% and 10%, the “Population Membrane Permeable-Phenotype (%)” value [4] was 3% and 4% and the “Population Mitochondria Different-Phenotype (%)” value [4] was 47% and 42%. The “Population Mitotic Cells (%)” value [4] was 36% and 30%, the “Population Normal (%)” value [4] was 90% and 89% and the “Population Pyknosed Nuclei (%)” value [4] was 20% and 18%. For the same compound, the “Population Tubulin-Different-Phenotype (%)” value [4] was 85% and 82%, the “Total Cell Count” value [4] was 524 and 415 and the “Population Apoptotic (%)” value [5] was 31% and 47%. The “Population Fragmented Nuclei (%)” value [5] was 9% and 7%, the “Population Healthy Nuclei (%)” value [5] was 79% and 80% and the “Population Hoechst High Intensity Objects (%)” value [5] was 9% and 8%. For the same compound, the “Population Membrane Permeable-Phenotype (%)” value [5] was 6% and 8%, the “Population Mitochondria Different-Phenotype (%)” value [5] was 8% and 11% and the “Population Mitotic Cells (%)” value [5] was 68% and 52%. For the same compound, the “Population Normal (%)” value [5] was 90% and 91%, the “Population Pyknosed Nuclei (%)” value [5] was 10% and 12% and the “Population Tubulin-Different-Phenotype (%)” value [5] was 39% and 46%. The “Total Cell Count” value [5] was 1105 and 1012, the “Population Apoptotic (%)” value [6] was 71% and 67% and the “Population Fragmented Nuclei (%)” value [6] was 3%. The “Population Healthy Nuclei (%)” value [6] was 44% and 52%, the “Population Hoechst High Intensity Objects (%)” value [6] was 12% and 11% and the “Population Membrane Permeable-Phenotype (%)” value [6] was 4%. The “Population Mitochondria Different-Phenotype (%)” value [6] was 69% and 77%, the “Population Mitotic Cells (%)” value [6] was 28% and 32% and the “Population Normal (%)” value [6] was 87% and 88%. For the same compound, the “Population Pyknosed Nuclei (%)” value [6] was 52% and 43%, the “Population Tubulin-Different-Phenotype (%)” value [6] was 81% and 89% and the “Total Cell Count” value [6] was 374 and 473.
CS(=O)(=O)c1ccc(C(=O)Nc2cccc(COc3ccc(Br)cc3CN[C@H]3CCC[C@@H]3O)c2)c(Cl)c1.O=CO was tested, and the “Population Apoptotic (%)” value [1] was 63% and 58%, the “Population Healthy Nuclei (%)” value [1] was 76% and 80% and the “Population Mitotic Cells (%)” value [1] was 36% and 41%. For the same compound, the “Population Normal (%)” value [1] was 91% and 92%, the “Total Cell Count” value [1] was 550 and 522 and the “Population Apoptotic (%)” value [2] was 66% and 59%. The “Population Healthy Nuclei (%)” value [2] was 84% and 88%, the “Population Mitotic Cells (%)” value [2] was 33% and 40% and the “Population Normal (%)” value [2] was 91% and 90%. The “Total Cell Count” value [2] was 631 and 603, the “Population Apoptotic (%)” value [3] was 55% and 58% and the “Population Healthy Nuclei (%)” value [3] was 80% and 83%. The “Population Mitotic Cells (%)” value [3] was 44% and 41%, the “Population Normal (%)” value [3] was 90% and the “Total Cell Count” value [3] was 792 and 800. For the same compound, the “Population Apoptotic (%)” value [4] was 60% and 67%, the “Population Healthy Nuclei (%)” value [4] was 85% and 79% and the “Population Mitotic Cells (%)” value [4] was 39% and 32%. The “Population Normal (%)” value [4] was 91% and 87%, the “Total Cell Count” value [4] was 623 and 546 and the “Population Apoptotic (%)” value [5] was 20% and 29%. The “Population Healthy Nuclei (%)” value [5] was 86% and 87%, the “Population Mitotic Cells (%)” value [5] was 79% and 70% and the “Population Normal (%)” value [5] was 91% and 92%. The “Total Cell Count” value [5] was 1777 and 1587, the “Population Apoptotic (%)” value [6] was 60% and 78% and the “Population Healthy Nuclei (%)” value [6] was 86% and 80%. For the same compound, the “Population Mitotic Cells (%)” value [6] was 40% and 21%, the “Population Normal (%)” value [6] was 89% and 90% and the “Total Cell Count” value [6] was 671 and 634.
With Cn1ncc(NC(=O)c2nc(-c3c(F)cccc3F)sc2N)c1N1CC[C@@H](N)[C@H](F)CC1 the “Population Apoptotic (%)” value [1] was 29% and 32%, the “Population Healthy Nuclei (%)” value [1] was 85% and 86% and the “Population Mitochondria Different-Phenotype (%)” value [1] was 10% and 6%. The “Population Mitotic Cells (%)” value [1] was 70% and 67%, the “Population Normal (%)” value [1] was 92% and 95% and the “Population Pyknosed Nuclei (%)” value [1] was 10%. The “Population Tubulin-Different-Phenotype (%)” value [1] was 42% and 32%, the “Total Cell Count” value [1] was 737 and 724 and the “Population Apoptotic (%)” value [2] was 34% and 47%. For the same compound, the “Population Healthy Nuclei (%)” value [2] was 81% and 80%, the “Population Mitotic Cells (%)” value [2] was 65% and 52% and the “Population Normal (%)” value [2] was 95% and 97%. For the same compound, the “Population Pyknosed Nuclei (%)” value [2] was 16%, the “Population Tubulin-Different-Phenotype (%)” value [2] was 54% and 47% and the “Total Cell Count” value [2] was 730 and 672. The “Population Apoptotic (%)” value [3] was 21% and 25%, the “Population Healthy Nuclei (%)” value [3] was 87% and 86% and the “Population Mitochondria Different-Phenotype (%)” value [3] was 4%. The “Population Mitotic Cells (%)” value [3] was 78% and 74%, the “Population Normal (%)” value [3] was 93% and 90% and the “Population Pyknosed Nuclei (%)” value [3] was 8% and 9%. The “Population Tubulin-Different-Phenotype (%)” value [3] was 25% and 21%, the “Total Cell Count” value [3] was 1100 and 1020 and the “Population Apoptotic (%)” value [4] was 47% and 52%. For the same compound, the “Population Healthy Nuclei (%)” value [4] was 85% and 86%, the “Population Mitochondria Different-Phenotype (%)” value [4] was 16% and the “Population Mitotic Cells (%)” value [4] was 52% and 47%. The “Population Normal (%)” value [4] was 97% and 95%, the “Population Tubulin-Different-Phenotype (%)” value [4] was 44% and 41% and the “Total Cell Count” value [4] was 753 and 689. The “Population Apoptotic (%)” value [5] was 15%, the “Population Healthy Nuclei (%)” value [5] was 86% and 85% and the “Population Mitotic Cells (%)” value [5] was 90% and 84%. For the same compound, the “Population Normal (%)” value [5] was 89% and 85%, the “Population Pyknosed Nuclei (%)” value [5] was 4% and 5% and the “Population Tubulin-Different-Phenotype (%)” value [5] was 12% and 13%. For the same compound, the “Total Cell Count” value [5] was 2209 and 1829, the “Population Apoptotic (%)” value [6] was 44% and 55% and the “Population Healthy Nuclei (%)” value [6] was 89% and 87%. For the same compound, the “Population Mitochondria Different-Phenotype (%)” value [6] was 10%, the “Population Mitotic Cells (%)” value [6] was 55% and the “Population Normal (%)” value [6] was 94% and 92%. The “Population Pyknosed Nuclei (%)” value [6] was 4% and 6%, the “Population Tubulin-Different-Phenotype (%)” value [6] was 29% and 23% and the “Total Cell Count” value [6] was 770 and 768.

— ChEMBL document CHEMBL5303300, “EUbOPEN Chemogenomics Library - Multiplex” (2023)
